Reference: ChEMBL document CHEMBL2384906, “Biological activity, design, synthesis and structure activity relationship of some novel derivatives of curcumin containing sulfonamides” (Eur J Med Chem, 2013)
Converted amounts (≈) assume the structure as drawn. The source made the active and inactive calls. The calls are words filed in the database; no cut-off is given here.

Columns and labels:
Escherichia coli [1] = assay: Antimicrobial activity against Escherichia coli ATCC 35218 assessed as diameter of inhibition zone at 80 uM after 24 hrs by Kirby -Baur disc diffusion method; type: functional
In short: (§1)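 Kirby-Bauer disc diffusion was used. Acetone stocks (160 µM) were serially doubled down to 80, 40 and 20 µM. 4 µL of each went onto 5 mm sterile paper discs, which were dried 30 min at 50 °C. Inoculum was 1.5 × 10⁸ CFU/mL diluted to 3 × 10² CFU/mL, and 50 µL was spread on Mueller-Hinton agar. After 24 h at 37 °C the inhibition-zone diameter was measured. Ciprofloxacin served as positive control.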

Pseudomonas aeruginosa [2] = assay: Antimicrobial activity against Pseudomonas aeruginosa ATCC 15499 assessed as diameter of inhibition zone at 80 uM after 24 hrs by Kirby -Baur disc diffusion method; type: functional; in short: as §1
Salmonella typhi [3] = assay: Antimicrobial activity against Salmonella typhi ATCC 23564 assessed as diameter of inhibition zone at 80 uM after 24 hrs by Kirby -Baur disc diffusion method; type: functional; conditions: for diameter of the inhibition zone (DIZ): Salmonella enterica subsp. enterica serovar Typhi
Bacillus cereus [4] = assay: Antimicrobial activity against Bacillus cereus MTCC 7350 assessed as diameter of inhibition zone at 80 uM after 24 hrs by Kirby -Baur disc diffusion method; type: functional; in short: as §1
Salmonella typhi [5] = assay: Antimicrobial activity against Salmonella typhi ATCC 23564 after 24 hrs by broth micro serial dilution method; type: functional
Bacillus cereus [6] = assay: Antimicrobial activity against Bacillus cereus MTCC 7350 after 24 hrs by broth micro serial dilution method; type: functional
In short: (§2)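 This was broth microdilution in autoclaved Mueller-Hinton broth. 150 µL of compound per well was serially diluted […], and 50 µL of test organism was added. Plates were incubated 24 h at 37 °C and optical density was read.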

Staphylococcus aureus [7] = assay: Antimicrobial activity against Staphylococcus aureus ATCC 11632 assessed as diameter of inhibition zone at 80 uM after 24 hrs by Kirby -Baur disc diffusion method; type: functional; in short: as §1
Pseudomonas aeruginosa [8] = assay: Antimicrobial activity against Pseudomonas aeruginosa ATCC 15499 after 24 hrs by broth micro serial dilution method; type: functional; in short: as §2
Escherichia coli [9] = assay: Antimicrobial activity against Escherichia coli ATCC 35218 after 24 hrs by broth micro serial dilution method; type: functional; in short: as §2
Staphylococcus aureus [10] = assay: Antimicrobial activity against Staphylococcus aureus ATCC 11632 after 24 hrs by broth micro serial dilution method; type: functional; in short: as §2
Aspergillus niger [11] = assay: Antifungal activity against Aspergillus niger MTCC 1108 after 48 hrs; type: functional
Curvularia lunata [12] = assay: Antifungal activity against Curvularia lunata MTCC 581 assessed as zone of inhibition at 20 uM after 48 hrs by disc diffusion method; type: functional; conditions: for zone of inhibition at 20 µM: MTCC 581, 48 h, read-out: IZ
In short: (§3)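 Spores from 4-day potato dextrose agar cultures, suspended in sterile water at 1.5 × 10⁵ CFU/mL. 0.2 mL was spread on potato dextrose agar. 5 mm filter-paper discs soaked with test compound were laid on the lawn. Incubation was 48 h at 28 °C, then the inhibition zone was measured in mm. Fluconazole was the positive control and acetone the negative control.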

Aspergillus niger [13] = assay: Antifungal activity against Aspergillus niger MTCC 1108 assessed as zone of inhibition at 80 uM after 48 hrs by disc diffusion method; type: functional; in short: as §3
Curvularia lunata [14] = assay: Antifungal activity against Curvularia lunata MTCC 581 assessed as zone of inhibition at 40 uM after 48 hrs by disc diffusion method; type: functional; conditions: MTCC 581, 48 h, read-out: IZ; in short: as §3
Trichoderma viride [15] = assay: Antifungal activity against Trichoderma viride MTCC 1107 assessed as zone of inhibition at 20 uM after 48 hrs by disc diffusion method; type: functional; conditions: for zone of inhibition at 20 µM: MTCC 1107, 48 h, read-out: IZ; in short: as §3
Aspergillus flavus [16] = assay: Antifungal activity against Aspergillus flavus MTCC 1021 assessed as zone of inhibition at 80 uM after 48 hrs by disc diffusion method; type: functional; in short: as §3
Trichoderma viride [17] = assay: Antifungal activity against Trichoderma viride MTCC 1107 after 48 hrs; type: functional; conditions: MTCC 1107, 48 h
Curvularia lunata [18] = assay: Antifungal activity against Curvularia lunata MTCC 581 assessed as zone of inhibition at 80 uM after 48 hrs by disc diffusion method; type: functional; conditions: MTCC 581, 48 h, read-out: IZ; in short: as §3
Curvularia lunata [19] = assay: Antifungal activity against Curvularia lunata MTCC 581 after 48 hrs; type: functional; conditions: MTCC 581, 48 h
Trichoderma viride [20] = assay: Antifungal activity against Trichoderma viride MTCC 1107 assessed as zone of inhibition at 80 uM after 48 hrs by disc diffusion method; type: functional; conditions: MTCC 1107, 48 h, read-out: IZ; in short: as §3
Aspergillus flavus [21] = assay: Antifungal activity against Aspergillus flavus MTCC 1021 after 48 hrs; type: functional
Trichoderma viride [22] = assay: Antifungal activity against Trichoderma viride MTCC 1107 assessed as zone of inhibition at 40 uM after 48 hrs by disc diffusion method; type: functional; conditions: MTCC 1107, 48 h, read-out: IZ; in short: as §3
HeLa = assay: Cytotoxicity against human HeLa cells after 24 hrs by MTT assay; type: functional, cell-based
In short: (§4)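 The MTT assay seeded 5 × 10⁴ cells per well and grew them 24 h in RPMI 1640 with compound at 2.5–200 µM. Medium without cells was the blank and adriamycin the positive control. MTT was added for 4 h at 37 °C, formazan was solubilised, and absorbance was read at 570 nm. IC50 is the concentration that cuts viability 50% against untreated cells.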

HCT-116 = assay: Cytotoxicity against human HCT116 cells after 24 hrs by MTT assay; type: functional, cell-based; in short: as §4
HepG2 = assay: Cytotoxicity against human HepG2 cells after 24 hrs by MTT assay; type: functional, cell-based; in short: as §4
Salmonella typhi [23] = assay: Antimicrobial activity against Salmonella typhi ATCC 23564 assessed as diameter of inhibition zone at 40 uM after 24 hrs by Kirby -Baur disc diffusion method; type: functional; conditions: Salmonella enterica subsp. enterica serovar Typhi
QG-56 = assay: Cytotoxicity against human QG56 cells after 24 hrs by MTT assay; type: functional, cell-based; in short: as §4
Escherichia coli [24] = assay: Antimicrobial activity against Escherichia coli ATCC 35218 assessed as diameter of inhibition zone at 20 uM after 24 hrs by Kirby -Baur disc diffusion method; type: functional; conditions: ATCC 35218, 24 h, read-out: DIZ; in short: as §1
Escherichia coli [25] = assay: Antimicrobial activity against Escherichia coli ATCC 35218 assessed as diameter of inhibition zone at 40 uM after 24 hrs by Kirby -Baur disc diffusion method; type: functional; conditions: ATCC 35218, 24 h, read-out: DIZ; in short: as §1
Salmonella typhi [26] = assay: Antimicrobial activity against Salmonella typhi ATCC 23564 assessed as diameter of inhibition zone at 20 uM after 24 hrs by Kirby -Baur disc diffusion method; type: functional; conditions: Salmonella enterica subsp. enterica serovar Typhi
Mus musculus = assay: Antiinflammatory activity in mouse assessed as inhibition of carrageenan-induced increase in paw volume at 200 mg/kg administered 1 hr prior to carrageenan challenge measured after 3 hrs relative to control; type: functional
In short: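 Mice were fasted 2 h and placed in groups of five. Controls received saline i.p. Phenylbutazone was given at 100 mg/kg i.p., curcumin at 200 mg/kg i.p., and derivatives at 200 mg/kg. After 1 h, 0.1 mL of 1% carrageenan in saline was injected subplantar into the right hind paw. Paw volume was followed by plethysmometer for 3 h, and % inhibition was calculated as (Vc − Vt)/Vc × 100.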

[27] = Salmonella enterica subsp. enterica serovar Typhi

Compound	diameter of the inhibition zone (DIZ) (Escherichia coli [1])	diameter of the inhibition zone (DIZ) (Pseudomonas aeruginosa [2])	diameter of the inhibition zone (DIZ) (Salmonella typhi [3])	diameter of the inhibition zone (DIZ) (Bacillus cereus [4])	MIC (Salmonella typhi [5]; [27])	MIC (Bacillus cereus [6])	diameter of the inhibition zone (DIZ) (Staphylococcus aureus [7])	MIC (Pseudomonas aeruginosa [8])	MIC (Escherichia coli [9])	MIC (Staphylococcus aureus [10])	MIC (Aspergillus niger [11])	zone of inhibition at 20 µM (Curvularia lunata [12]) [mm]	inhibition zone (IZ) (Aspergillus niger [13])	zone of inhibition at 40 µM (Curvularia lunata [14]) [mm]	inhibition zone (IZ) (Aspergillus flavus [16])	MIC (Trichoderma viride [17]) [µM]	zone of inhibition at 80 µM (Curvularia lunata [18]) [mm]	MIC (Curvularia lunata [19]) [µM]	zone of inhibition at 80 µM (Trichoderma viride [20]) [mm]	zone of inhibition at 40 µM (Trichoderma viride [22]) [mm]	other results
Nc1ccc(S(N)(=O)=O)cc1	inactive	inactive	inactive	inactive	inactive	inactive	inactive	inactive	inactive	inactive											
OC(Cn1cncn1)(Cn1cncn1)c1ccc(F)cc1F [FLUCONAZOLE]											inactive	24	inactive	27	inactive	20 (≈ 6.13 µg/mL)	28	20 (≈ 6.13 µg/mL)	29	24	zone of inhibition at 20 µM (Trichoderma viride [15]): 21 mm; MIC (Aspergillus flavus [21]; MTCC 1021, 48 h): > 80 µM
COc1cc(/C=C/c2nn(-c3ccccc3)c(/C=C/c3ccc(O)c(OC)c3)c2/N=N/c2ccc(S(=O)(=O)Nc3ccccn3)cc2)ccc1O		inactive		inactive		inactive	inactive			inactive	inactive	10	inactive	13	inactive	40 (≈ 28 µg/mL)	17	40 (≈ 28 µg/mL)	17	13	zone of inhibition at 80 µM (Escherichia coli [1]; ATCC 35218, 24 h, read-out: DIZ): 10 mm; IC50 (HeLa): 50 µM; zone of inhibition at 80 µM (Salmonella typhi [3]; Salmonella enterica, ATCC 23564, 24 h, read-out: DIZ): 9 mm; MIC (Salmonella typhi [5]; Salmonella enterica, ATCC 23564, 24 h): > 80 µM; IC50 (HCT-116): Not Active; IC50 (HepG2): Not Active; zone of inhibition at 20 µM (Trichoderma viride [15]): 10 mm; diameter of the inhibition zone (DIZ) (Salmonella typhi [23]): inactive; IC50 (QG-56): 100 µM; zone of inhibition at 20 µM (Escherichia coli [24]): 7 mm; zone of inhibition at 40 µM (Escherichia coli [25]): 9 mm; diameter of the inhibition zone (DIZ) (Salmonella typhi [26]): inactive; inhibition in vivo at 200 mg/kg (Mus musculus): 20.9%; MIC (Pseudomonas aeruginosa [8]; ATCC 15499, 24 h): > 80 µM; MIC (Aspergillus flavus [21]): inactive; MIC (Escherichia coli [9]; ATCC 35218, 24 h): > 80 µM
COc1cc(/C=C/c2nn(-c3ccccc3)c(/C=C/c3ccc(O)c(OC)c3)c2/N=N/c2ccc(S(N)(=O)=O)cc2)ccc1O	inactive	inactive	inactive	inactive	inactive	inactive	inactive	inactive	inactive	inactive	inactive		inactive	10	inactive	80 (≈ 49.9 µg/mL)	11	> 80	11	10	inhibition zone (IZ) (Curvularia lunata [12]): inactive; IC50 (HeLa): > 100 µM; IC50 (HCT-116): Not Active; IC50 (HepG2): Not Active; inhibition zone (IZ) (Trichoderma viride [15]): inactive; IC50 (QG-56): > 100 µM; inhibition in vivo at 200 mg/kg (Mus musculus): 22.5%; MIC (Aspergillus flavus [21]): inactive
